The source made the active and inactive calls. The calls are words filed in the database; no cut-off is given here.
Legend:
[1] = Induction of singlet oxygen production in DMSO assessed as DPBF absorption intensity (reference value: 100%); type: functional
In short: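 DPBF (50 µM in DMSO) was mixed with 1 µM photosensitizer in the dark. Samples were irradiated at 660 nm, 50 mW, 2 J/cm² for 40 s. Singlet oxygen was read as the decay of normalized DPBF absorbance at 418 nm relative to a DPBF-only control.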

[2] = Dark toxicity in human MIAPaCa2 cells assessed as reduction in cell viability after 72 hrs by MTT assay; type: cell-based, MIA PaCa-2
In short: (§1)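 AsPC-1 cells were grown in RPMI-1640, and MIA PaCa-2 and PANC-1 in DMEM, each with 10% FBS and 1% penicillin/streptomycin. 5.0 x 10^3 cells were seeded and left overnight at 37 °C. They were exposed to 0-300 µM compound for 3h without laser irradiation, then held 72h in the dark at 37 °C, 5% CO₂. Viability was read by MTT.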

[3] = Dark toxicity in human PANC1 cells assessed as reduction in cell viability after 72 hrs by MTT assay; type: cell-based, PANC-1; in short: as §1
[4] = Selectivity index, ratio of IC50 for dark toxicity in human AsPC1 cells to IC50 for phototoxicity in human AsPC1 cells; type: cell-based; details: read-out: Ratio IC50
In short: (§2)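 The ratio is the dark-toxicity IC50 over the phototoxicity IC50 in the same cell line, both from 72h MTT. The dark arm received no light. The photo arm was irradiated at 660 nm, 50 mW, 9 J/cm² after 3h compound exposure.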

[5] = Selectivity index, ratio of IC50 for dark toxicity in human PANC1 cells to IC50 for phototoxicity in human PANC1 cells; type: cell-based, PANC-1; details: read-out: Ratio IC50; in short: as §2
[6] = Drug uptake in human AsPC1 cells at 5 uM after 3 to 24 hrs by FACS analysis; type: ADME, cell-based; details: aspc1, 5 µM
In short: (§3)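 AsPC-1 cells (2 x 10^5) were seeded and kept in the dark at 37 °C for 24h. They were then incubated with 5 µM compound for 30 min to 24h. Cells were harvested by trypsin, washed three times in PBS and resuspended in PBS. Uptake was read as mean fluorescence intensity by FACS.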

PANC-1 [7] = assay: Phototoxicity in human PANC1 cells assessed as reduction in cell viability preincubated for 3 hrs followed by 9 J/cm2 laser light irradiation and measured after 72 hrs by MTT assay; type: functional, cell-based; details: PANC-1, light or radiation study
In short: (§4)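 Cells were seeded at 5.0 x 10^3 per well and incubated overnight at 37 °C. AsPC-1 was in RPMI-1640 and MIA PaCa-2/PANC-1 in DMEM, with 10% FBS. Cells took up compound for 3h, then received 660 nm laser light (50 mW, 9 J/cm²).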

[8] = Solubility of the compound in 2% DMSO/98% de-ionized water at 7.7 uM; type: physicochemical; details: buffer
[9] = Drug uptake in human AsPC1 cells at 5 uM by FACS analysis; type: ADME, cell-based; details: aspc1, 5 µM, TDE = time-dependent effect; in short: as §3
MIA PaCa-2 [10] = assay: Phototoxicity in human MIAPaCa2 cells assessed as reduction in cell viability preincubated for 3 hrs followed by 9 J/cm2 laser light irradiation and measured after 72 hrs by MTT assay; type: functional, cell-based; details: MIA PaCa-2, light or radiation study; in short: as §4
[11] = Selectivity index, ratio of IC50 for dark toxicity in human MIAPaCa2 cells to IC50 for phototoxicity in human MIAPaCa2 cells; type: cell-based, MIA PaCa-2; details: read-out: Ratio IC50; in short: as §2
[12] = Dark toxicity in human AsPC1 cells assessed as reduction in cell viability after 72 hrs by MTT assay; type: cell-based; in short: as §1
ASPC1 [13] = assay: Phototoxicity in human AsPC1 cells assessed as reduction in cell viability preincubated for 3 hrs followed by 9 J/cm2 laser light irradiation and measured after 72 hrs by MTT assay; type: functional, cell-based; details: ASPC1, light or radiation study; in short: as §4
PANC-1 [14] = assay: Potency index, ratio of chlorin e6 IC50 to compound IC50 for phototoxicity in human PANC1 cells; type: functional
ASPC1 [15] = assay: Phototoxicity in human AsPC1 cells assessed as induction of apoptosis by measuring late apoptotic cells at 20 nM preincubated for 3 hrs followed by 9 J/cm2 laser light irradiation and measured after 24 hrs by Annexin V-FITC/propidium iodide staining based flow cytometry (reference value: 0.41%); type: functional
ASPC1 [16] = assay: Phototoxicity in human AsPC1 cells assessed as induction of apoptosis by measuring necrotic cells at 20 nM preincubated for 3 hrs followed by 9 J/cm2 laser light irradiation and measured after 24 hrs by Annexin V-FITC/propidium iodide staining based flow cytometry (reference value: 1.03%); type: functional
ASPC1 [17] = assay: Phototoxicity in human AsPC1 cells assessed as induction of apoptosis by measuring live cells at 60 nM preincubated for 3 hrs followed by 9 J/cm2 laser light irradiation and measured after 24 hrs by Annexin V-FITC/propidium iodide staining based flow cytometry (reference value: 91.51%); type: functional
[18] = Solubility of the compound in 2% DMSO/98% de-ionized water at 8.2 uM; type: physicochemical; details: buffer
ASPC1 [19] = assay: Phototoxicity in human AsPC1 cells assessed as induction of apoptosis by measuring early apoptotic cells at 40 nM preincubated for 3 hrs followed by 9 J/cm2 laser light irradiation and measured after 24 hrs by Annexin V-FITC/propidium iodide staining based flow cytometry (reference value: 7.05%); type: functional
ASPC1 [20] = assay: Phototoxicity in human AsPC1 cells assessed as induction of apoptosis by measuring early apoptotic cells at 20 nM preincubated for 3 hrs followed by 9 J/cm2 laser light irradiation and measured after 24 hrs by Annexin V-FITC/propidium iodide staining based flow cytometry (reference value: 7.05%); type: functional
ASPC1 [21] = assay: Phototoxicity in human AsPC1 cells assessed as induction of apoptosis by measuring upregulation of Bax expression at 20 to 40 nM preincubated for 3 hrs followed by 9 J/cm2 laser light irradiation and measured after 24 hrs by Western blot analysis; type: functional, cell-based
In short: (§5)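 Cells in six-well plates were exposed to compound for 3h and irradiated at 660 nm (50 mW, 9 J/cm²), then incubated 24h. Lysis was on ice in modified RIPA buffer (pH 7.4) with protease inhibitors. After clearing at 10,000g for 10 min at 4 °C, proteins were separated by 10% SDS-PAGE, blotted and detected by ECL.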

ASPC1 [22] = assay: Phototoxicity in human AsPC1 cells assessed as induction of apoptosis by measuring live cells at 40 nM preincubated for 3 hrs followed by 9 J/cm2 laser light irradiation and measured after 24 hrs by Annexin V-FITC/propidium iodide staining based flow cytometry (reference value: 91.51%); type: functional
[23] = Drug uptake in human AsPC1 cells at 5 uM after 24 hrs by FACS analysis relative to chlorin e6; type: ADME, cell-based; details: aspc1, 24 h; in short: as §3
ASPC1 [24] = assay: Phototoxicity in human AsPC1 cells assessed as induction of apoptosis by measuring upregulation of cleaved caspase-9 expression at 20 to 40 nM preincubated for 3 hrs followed by 9 J/cm2 laser light irradiation and measured after 24 hrs by Western blot analysis; type: functional, cell-based; in short: as §5
ASPC1 [25] = assay: Phototoxicity in human AsPC1 cells assessed as induction of apoptosis by measuring necrotic cells at 60 nM preincubated for 3 hrs followed by 9 J/cm2 laser light irradiation and measured after 24 hrs by Annexin V-FITC/propidium iodide staining based flow cytometry (reference value: 1.03%); type: functional
ASPC1 [26] = assay: Phototoxicity in human AsPC1 cells assessed as induction of apoptosis by measuring downregulation of Bcl2 expression at 20 to 40 nM preincubated for 3 hrs followed by 9 J/cm2 laser light irradiation and measured after 24 hrs by Western blot analysis; type: functional, cell-based; in short: as §5
ASPC1 [27] = assay: Phototoxicity in human AsPC1 cells assessed as induction of apoptosis by measuring late apoptotic cells at 40 nM preincubated for 3 hrs followed by 9 J/cm2 laser light irradiation and measured after 24 hrs by Annexin V-FITC/propidium iodide staining based flow cytometry (reference value: 0.41%); type: functional
[28] = Drug uptake in human AsPC1 cells at 5 uM up to 0.5 to 24 hrs by FACS analysis; type: ADME, cell-based; details: aspc1, 5 µM; in short: as §3
ASPC1 [29] = assay: Phototoxicity in human AsPC1 cells assessed as induction of apoptosis by measuring necrotic cells at 40 nM preincubated for 3 hrs followed by 9 J/cm2 laser light irradiation and measured after 24 hrs by Annexin V-FITC/propidium iodide staining based flow cytometry (reference value: 1.03%); type: functional
ASPC1 [30] = assay: Potency index, ratio of chlorin e6 IC50 to compound IC50 for phototoxicity in human AsPC1 cells; type: functional
MIA PaCa-2 [31] = assay: Potency index, ratio of chlorin e6 IC50 to compound IC50 for phototoxicity in human MIAPaCa2 cells; type: functional
ASPC1 [32] = assay: Phototoxicity in human AsPC1 cells assessed as induction of apoptosis by measuring late apoptotic cells at 60 nM preincubated for 3 hrs followed by 9 J/cm2 laser light irradiation and measured after 24 hrs by Annexin V-FITC/propidium iodide staining based flow cytometry (reference value: 0.41%); type: functional
[33] = Drug uptake in human AsPC1 cells at 5 uM after 3 hrs by FACS analysis relative to chlorin e6; type: ADME, cell-based; details: aspc1, 3 h; in short: as §3
ASPC1 [34] = assay: Phototoxicity in human AsPC1 cells assessed as induction of apoptosis by measuring early apoptotic cells at 60 nM preincubated for 3 hrs followed by 9 J/cm2 laser light irradiation and measured after 24 hrs by Annexin V-FITC/propidium iodide staining based flow cytometry (reference value: 7.05%); type: functional
ASPC1 [35] = assay: Phototoxicity in human AsPC1 cells assessed as induction of apoptosis by measuring live cells at 20 nM preincubated for 3 hrs followed by 9 J/cm2 laser light irradiation and measured after 24 hrs by Annexin V-FITC/propidium iodide staining based flow cytometry (reference value: 91.51%); type: functional

In the case of `CN(C)c1ccc2nc3ccc(=[N+](C)C)cc-3sc2c1`, the Activity [1] is reported as 33.9%.
Molecule `C=Cc1c(C)c2cc3nc(c(CC(=O)OC)c4[nH]c(cc5nc(cc1[nH]2)C(C)=C5CC)c(C)c4C(=O)NCCCOCCOCCOCCCNC(=O)CCCC(=O)Oc1ccc(/C=C/C(=O)CC(=O)/C=C/c2ccc(O)c(OC)c2)cc1OC)C(CCC(=O)OC)C3C` (configuration not stated) has an IC50 at 72 h [2] greater than 300 µM, an IC50 at 72 h [3] greater than 300 µM and an Activity [1] of 12.3%. The selectivity ratio [4] was 32.5, the selectivity ratio [5] was greater than 19.1 and the Drug uptake [6] was “Active”. The IC50 (PANC-1 [7]) was 15.7 µM, the solubility [8] was “Soluble” and the Drug uptake [9] was “Tde”. The IC50 (MIA PaCa-2 [10]) was 4.64 µM, the selectivity ratio [11] was greater than 64.7 and the IC50 at 72 h [12] was 193 µM. The IC50 (ASPC1 [13]) was 5.93 µM.
With `C=Cc1c(C)c2cc3nc(c(CC(=O)OC)c4[nH]c(cc5nc(cc1[nH]2)C(C)=C5CC)c(C)c4C(=O)NCCOCCOCCNC(=O)CCCC(=O)Oc1ccc(/C=C/C(=O)CC(=O)/C=C/c2ccc(O)c(OC)c2)cc1OC)C(CCC(=O)OC)C3C` (configuration not stated) the IC50 at 72 h [2] was 83 µM, the IC50 at 72 h [3] was greater than 300 µM and the Activity [1] was 12.1%. The selectivity ratio [4] was 4650, the selectivity ratio [5] was greater than 7500 and the “Ratio IC50” value (PANC-1 [14]) was 247. It also gave an IC50 (PANC-1 [7]) of 0.04 µM, an Activity (ASPC1 [15]) of 6.1% and an Activity (ASPC1 [16]) of 1.43%. The Activity (ASPC1 [17]) was 51.45%, the solubility [18] was “Soluble” and the Activity (ASPC1 [19]) was 16.27%. The Activity (ASPC1 [20]) was 15.09%, the Activity (ASPC1 [21]) was “Active” and the Drug uptake [9] was “Tde”. For the same molecule, the Activity (ASPC1 [22]) was 70.74%, the “fold change (FC)” value [23] was 29 and the Activity (ASPC1 [24]) was “Active”. For the same molecule, the IC50 (MIA PaCa-2 [10]) was 0.035 µM, the Activity (ASPC1 [25]) was 8.08% and the selectivity ratio [11] was 2370. The Activity (ASPC1 [26]) was “Active”, the Activity (ASPC1 [27]) was 10.77% and the Drug uptake [28] was “Active”. For the same molecule, the Activity (ASPC1 [29]) was 2.22%, the IC50 at 72 h [12] was 186 µM and the “Ratio IC50” value (ASPC1 [30]) was 488. The “Ratio IC50” value (MIA PaCa-2 [31]) was 452, the Activity (ASPC1 [32]) was 15.65% and the IC50 (ASPC1 [13]) was 0.04 µM. For the same molecule, the “fold change (FC)” value [33] was 47, the Activity (ASPC1 [34]) was 24.82% and the Activity (ASPC1 [35]) was 77.38%.
